The source of these data is ChEMBL document CHEMBL2169847, “New tricks for an old natural product: discovery of highly potent evodiamine derivatives as novel antitumor agents by systemic structure-activity relationship analysis and biological evaluations” (J Med Chem, 2012).

The GI50 is the concentration that inhibits growth by half.

Common to all, as to type: functional
Assay [1] relates to A549. Briefly: Cytotoxicity against human A549 cells incubated for 72 hrs by MTT assay. Particulars: A549, 72 h. The procedure, abridged: (§1)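 MTT assay. Cells seeded at 5 × 10³/well and grown 24 h at 37 °C, 5% CO₂. Compounds added at several concentrations in triplicate wells, with 0.1% DMSO control, for 72 h. MTT then added for 4 h, formazan dissolved in DMSO, and absorbance read at 570 nm. GI₅₀ by Logit method; three experiments.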
In general terms: Tetrazolium assays rely on reduction of a dye to a coloured formazan, in cell work by metabolically active cells.

Assay [2] has as its system MDA-MB-435. Briefly: Cytotoxicity against human MDA-MB-435 cells incubated for 72 hrs by MTT assay. The following applies: MDA-MB-435, 72 h. The procedure, abridged:
as §1

Assay [3] has as its system HCT-116. Description: Cytotoxicity against human HCT116 cells incubated for 72 hrs by MTT assay. Particulars: HCT-116, 72 h. The procedure, abridged: as §1

The structures appear in SMILES notation.

With `CN1c2cccc(Cl)c2C(=O)N2CCc3c([nH]c4ccccc34)C21` (stereo unspecified), the 50% growth inhibitory concentration (GI50) in assay [1] came out at 5.65 µM; in assay [2] it was 1.43 µM; in assay [3], 4.56 µM.
For the compound `O=C1c2cc(F)ccc2NC2c3[nH]c4ccccc4c3CCN12` (stereo unspecified), the GI50 in assay [1], in assay [2] and in assay [3] was more than 200 µM throughout.
`CN1c2cc(Cl)ccc2C(=O)N2CCc3c([nH]c4ccccc34)C21` (stereo unspecified): the GI50 in assay [1], in assay [2] and in assay [3] was more than 200 µM throughout.
On to `O=c1c2cc(F)ccc2nc2n1CCc1c-2[nH]c2ccccc12`, for which the GI50 turned out to be 47.2 µM in assay [1], 15.9 µM in assay [2] and 20 µM in assay [3].
The corresponding values for `COc1ccc2[nH]c3c(c2c1)CCN1C(=O)c2cc(F)ccc2N(C)C31` (stereo unspecified) are 200 µM, less than 0.003 µM and 0.78 µM.
Take `CCOc1ccc2[nH]c3c(c2c1)CCN1C(=O)c2ccccc2N(C)C31` (stereo unspecified): the results for the concentration for 50% growth inhibition (GI50) in assay [1], in assay [2] and in assay [3] were more than 200 µM, 5.93 µM and 19.2 µM, respectively.
The corresponding values for `O=C1c2ccccc2OC2c3[nH]c4ccccc4c3CCN12` (stereo unspecified) are 2.4 µM, 3.13 µM and 3.03 µM.
The corresponding values for `COc1cccc2c1C(=O)N1CCc3c([nH]c4ccccc34)C1N2C` (stereo unspecified) are 128 µM, 22.3 µM and 19.7 µM.
As for `O=C1c2ccccc2OC2c3c(c4ccccc4n3C(=O)c3ccc(Cl)cc3)CCN12` (stereo unspecified), the concentration for 50% growth inhibition (GI50) in assay [1], in assay [2] and in assay [3] was more than 200 µM each time.
For `COc1ccc2c(c1)C(=O)N1CCc3c([nH]c4ccccc34)C1N2C` (stereo unspecified), the GI50 in assay [1] stood at 0.94 µM; in assay [2], 0.29 µM; in assay [3], 1.25 µM.
The corresponding values for `COc1ccc2[nH]c3c(c2c1)CCN1C(=S)c2ccccc2N(C)C31` (stereo unspecified) are 106 µM, 3.69 µM and 21.4 µM.
The corresponding values for `CN1c2ccccc2C(=O)N2CCc3c([nH]c4ccc(I)cc34)C21` (stereo unspecified) are 11.4 µM, 0.26 µM and 0.78 µM.
The corresponding values for `CN1c2ccccc2C(=O)N2CCc3c(n(C(=O)c4ccc(Cl)cc4)c4ccc(Br)cc34)C21` (stereo unspecified) are 22.5 µM, 38.7 µM and 19.7 µM.
Turning to `Cc1ccc2c(c1)C(=O)N1CCc3c([nH]c4ccccc34)C1N2C` (stereo unspecified), the 50% growth inhibitory concentration (GI50) was found to be 32.2 µM in assay [1], 0.32 µM in assay [2] and 0.61 µM in assay [3].
The corresponding values for `Cc1ccc2[nH]c3c(c2c1)CCN1C(=O)c2ccccc2N(C)C31` (stereo unspecified) are more than 200 µM, more than 200 µM and more than 200 µM.
Regarding `CN1c2ccccc2C(=O)N2CCc3c([nH]c4ccc([N+](=O)[O-])cc34)C21` (stereo unspecified), the GI50 in assay [1], in assay [2] and in assay [3] was more than 200 µM throughout.
On to `CC[C@@]1(O)C(=O)OCc2c1cc1n(c2=O)Cc2cc3c(CN(C)C)c(O)ccc3nc2-1` [TOPOTECAN], for which the values for the GI50 in assay [1], in assay [2] and in assay [3] were 3.96 µM, 0.034 µM and 0.4 µM, respectively.
The corresponding values for `CCCOc1ccc2[nH]c3c(c2c1)CCN1C(=O)c2ccccc2N(C)C31` (stereo unspecified) are more than 200 µM, 3.07 µM and 8.05 µM.
The corresponding values for `COc1ccc2c(c1)c1c(n2C(=O)c2ccc(Cl)cc2)C2N(CC1)C(=O)c1ccccc1N2C` (stereo unspecified) are 87.2 µM, 11.8 µM and 71 µM.
`COc1ccc2c(c1)C(=O)N1CCc3c(n(C(=O)c4ccc(Cl)cc4)c4ccccc34)C1N2C` (stereo unspecified): the GI50 in assay [1] was more than 200 µM; in assay [2] it was 184 µM; in assay [3] it was 88.7 µM.
The corresponding values for `CN1c2ccccc2CN2CCc3c(n(C(=O)c4ccc(Cl)cc4)c4ccccc34)C21` (stereo unspecified) are more than 200 µM, 96 µM and more than 200 µM.
Take `COc1ccc2c(c1)C(=O)N1CCc3c([nH]c4ccc(OC)cc34)C1N2C` (stereo unspecified): the values for the GI50 in assay [1], in assay [2] and in assay [3] were more than 200 µM, 9.8 µM and 0.033 µM, respectively.
The corresponding values for `COc1ccc2[nH]c3c(c2c1)CCN1C(=O)c2c(OC)cccc2N(C)C31` (stereo unspecified) are 98 µM, 21 µM and 42 µM.
The corresponding values for `C#CCOc1ccc2[nH]c3c(c2c1)CCN1C(=O)c2ccccc2N(C)C31` (stereo unspecified) are more than 200 µM, 4.39 µM and 14 µM.
As for `CN1c2ccccc2C(=O)N2CCc3c([nH]c4ccc(OCc5ccccc5)cc34)C21` (stereo unspecified), the GI50 in assay [1] was more than 200 µM; in assay [2], 41.2 µM; in assay [3] it was more than 200 µM.
Consider `CN1c2ccc(NC(=O)C3CC3)cc2C(=O)N2CCc3c([nH]c4ccccc34)C21` (stereo unspecified), for which the concentration for 50% growth inhibition (GI50) is more than 200 µM in assay [1], more than 200 µM in assay [2] and 187 µM in assay [3].
Regarding `CN1c2ccccc2C(=O)N2CCc3c(n(C(=O)c4ccc(Cl)cc4)c4ccc(O)cc34)C21` (stereo unspecified), the GI50 was 26.6 µM in assay [1], less than 0.002 µM in assay [2] and 0.05 µM in assay [3].
The corresponding values for `COc1cc2c(cc1OC)N(C)C1c3[nH]c4ccccc4c3CCN1C2=O` (stereo unspecified) are more than 200 µM, 8.97 µM and more than 200 µM.
The corresponding values for `COc1ccc2[nH]c3c(c2c1)CCN1C(=O)c2cc(F)ccc2NC31` (stereo unspecified) are 60.1 µM, 18.5 µM and 26.7 µM.
The corresponding values for `CN1c2ccccc2C(=O)N2CCc3c([nH]c4ccc(Br)cc34)C21` (stereo unspecified) are more than 200 µM, 37.6 µM and more than 200 µM.
Turning to `CC(=O)Nc1ccc2c(c1)C(=O)N1CCc3c([nH]c4ccccc34)C1N2C` (stereo unspecified), the values for the GI50 in assay [1], in assay [2] and in assay [3] were more than 200 µM, 59.1 µM and 70.5 µM, respectively.
As for `COc1ccc2c(c1)N(C)C1c3[nH]c4ccccc4c3CCN1C2=O` (stereo unspecified), the 50% growth inhibitory concentration (GI50) in assay [1], in assay [2] and in assay [3] was more than 200 µM each time.
`CN1c2ccccc2C(=O)N2CCc3c([nH]c4ccc(OCC5CO5)cc34)C21` (stereo unspecified): the GI50 came to 48.9 µM in assay [1], 0.61 µM in assay [2] and 2.98 µM in assay [3].
Consider `CCc1c2c(nc3ccc(OC(=O)N4CCC(N5CCCCC5)CC4)cc13)-c1cc3c(c(=O)n1C2)COC(=O)[C@]3(O)CC` [IRINOTECAN], for which the GI50 worked out at 5 µM in assay [1], 12.2 µM in assay [2] and 7.1 µM in assay [3].
The corresponding values for `CN1c2ccc(Br)cc2C(=O)N2CCc3c(n(C(=O)c4ccc(Cl)cc4)c4ccccc34)C21` (stereo unspecified) are more than 200 µM, 8.72 µM and 39.7 µM.
Regarding `CN1c2cccc(F)c2C(=O)N2CCc3c([nH]c4ccccc34)C21` (stereo unspecified), the figures for the 50% growth inhibitory concentration (GI50) in assay [1], in assay [2] and in assay [3] were 200 µM, 42.6 µM and more than 200 µM, respectively.
The corresponding values for `CN1c2ccc(N3CCC3)cc2C(=O)N2CCc3c([nH]c4ccccc34)C21` (stereo unspecified) are more than 200 µM, 0.2 µM and 3.85 µM.
The corresponding values for `CN1c2ccccc2CN2CCc3c([nH]c4ccccc34)C21` (stereo unspecified) are more than 200 µM, 16.2 µM and more than 200 µM.
The corresponding values for `CN1c2ccccc2C(=O)N2CCc3c([nH]c4ccc(Cl)cc34)C21` (stereo unspecified) are more than 200 µM, more than 200 µM and more than 200 µM.
Turning to `COc1ccc2[nH]c3c(c2c1)CCN1C(=O)c2cc([N+](=O)[O-])ccc2N(C)C31` (stereo unspecified), the GI50 was more than 200 µM in assay [1], more than 200 µM in assay [2] and 0.15 µM in assay [3].
`CN1c2ccccc2C(=O)N2CCc3c([nH]c4ccc(OC(=O)C5CC5)cc34)C21` (stereo unspecified): the GI50 in assay [1] was found to be 1.9 µM; in assay [2], 0.08 µM; in assay [3], 0.01 µM.
The corresponding values for `COc1ccc2c(c1)C(=O)N1CCc3c([nH]c4ccc(O)cc34)C1N2C` (stereo unspecified) are 1.6 µM, 0.66 µM and 0.07 µM.
The corresponding values for `CN1c2ccccc2C(=O)N2CCc3c([nH]c4ccc(F)cc34)C21` (stereo unspecified) are 6.85 µM, 27.4 µM and 8.56 µM.
As for `CN1c2ccccc2C(=S)N2CCc3c(n(C(=O)c4ccc(Cl)cc4)c4ccccc34)C21` (stereo unspecified), the GI50 in assay [1], in assay [2] and in assay [3] was more than 200 µM in each case.
For the compound `CN1c2ccccc2C(=O)N2CCc3c([nH]c4c([N+](=O)[O-])cc([N+](=O)[O-])cc34)C21` (stereo unspecified), the concentration for 50% growth inhibition (GI50) in assay [1] was more than 200 µM; in assay [2], 0.16 µM; in assay [3] it was more than 200 µM.
With `CN1c2ccc([N+](=O)[O-])cc2C(=O)N2CCc3c([nH]c4ccccc34)C21` (stereo unspecified), the 50% growth inhibitory concentration (GI50) in assay [1], in assay [2] and in assay [3] was more than 200 µM each time.
Regarding `CN1c2ccccc2C(=O)N2CCc3c(n(C(=O)c4ccc(Cl)cc4)c4ccc(Cl)cc34)C21` (stereo unspecified), the GI50 was more than 200 µM in assay [1], 72.7 µM in assay [2] and more than 200 µM in assay [3].
Take `CN1c2ccccc2C(=S)N2CCc3c([nH]c4ccccc34)C21` (stereo unspecified): the GI50 is 90.7 µM in assay [1], 12.2 µM in assay [2] and 46.5 µM in assay [3].
The corresponding values for `COc1ccc2[nH]c3c(c2c1)CCN1C(=O)c2cc(Cl)ccc2N(C)C31` (stereo unspecified) are 13 µM, 2 µM and 0.004 µM.
The corresponding values for `CN1c2ccc(I)cc2C(=O)N2CCc3c([nH]c4ccccc34)C21` (stereo unspecified) are more than 200 µM, 2.94 µM and more than 200 µM.
The corresponding values for `COc1ccc2[nH]c3c(c2c1)CCN1C(=O)c2ccccc2N(C)C31` (stereo unspecified) are more than 200 µM, 8.97 µM and more than 200 µM.
For the compound `Cc1cccc2c1C(=O)N1CCc3c([nH]c4ccccc34)C1N2C` (stereo unspecified), the GI50 came out at 14.3 µM in assay [1], 20.2 µM in assay [2] and 13.1 µM in assay [3].
